b-catenin transl = modulators of beta-catenin nuclear translocation, primary screen, imaging, HeLa cells, immunofluorescence, high-content; nuclear translocation activity, % at 5 µM; 190,000 tested, 0.3% active;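 active means nuclear translocation activity above 50% at 5 µM, with a well cell count of 50 or more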;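 further: per-cell ratio of nuclear to cytoplasmic median beta-catenin stain intensity; plate controls were DMSO negative control for no effect and GSK-3 inhibitor IX positive control for full effect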
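Test system: human HeLa cell line; Doses: 5 µM primary, 0.02–20 µM confirmation; Incubation: 24 h compound exposure, 37°C; Detection: beta-catenin immunofluorescence imaging with DAPI; Read-out: beta-catenin nuclear/cytoplasmic ratio, % activation.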
Dynein cargo inh = inhibitors of GR-EGFP nuclear translocation, primary screen, dynein cargo transport inhibitor project, imaging, high-content, 3617.4 mouse cells; AID 1381, 2008; z-score, hits read low; 220,000 tested, 0.47% active; test concentration mostly 20 µM; stimulated with dexamethasone, 1 µM; hits give low values;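 active means plate z-score of nuclear minus cytoplasmic receptor signal below a set negative limit, without overly bright fluorescence or cell loss, cut at about -3.5 in these data, passing the limit was not always enough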;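 further: z-score of nuclear minus cytoplasmic ring GR-EGFP intensity difference per well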
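Also added: dexamethasone, 1.0 µM final. Medium: tet-free, stripped-serum medium. Detection: fixed, Hoechst-stained cells imaged at 10x for EGFP. Read-out: nuclear-to-cytoplasmic GR-EGFP distribution per well. Times: induction 48 h, compound 1 h, agonist 30 min.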
L major viab = Leishmania major promastigote growth inhibition, primary screen. Leishmania major promastigotes, resazurin fluorescence viability. inhibition, % at 10 µM. 200,000 tested, 9% active. AID 1063, 2008; in the data active means inhibition above about 50%;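 further: promastigotes grown with compound for 44 hours at 28 °C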
HSV replic up = enhancers of HSV replication in host cells, fold increase, host cell viability. HSV replication augmentation in cells. AID 1956, 2009. 220,000 tested, 0.005% active. maximum fold increase; in the data active means maximum fold increase above about 1.5; tested in PC3 cells
MT stabilize HCS = microtubule stabilizers in HeLa cells, primary screen, imaging, high-content imaging; HeLa tubulin immunostaining HCS, 24 h; share of cells brighter than vehicle mean+2SD; % tubulin-high responders, % at 10 µM; 200,000 tested, 0.83% active;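 active means plate Z-score above 3 for both tubulin-high and condensed-nucleus cell shares, with cell loss under 80%, at 10 µM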;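 further: anti alpha tubulin signal scored within the nucleus-defined area of each cell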
Active calls of the source: *; i = inactive; . = not tested or not shown. This is a sample that favours compounds with a hit; in the whole collection about 8.9% have one here.

SMILES	b-catenin transl	Dynein cargo inh	L major viab	HSV replic up	MT stabilize HCS
O=[N+]([O-])c1ccc(C(=S)N2CCC(Cc3ccccc3)CC2)cc1	0	-0.4	-5	i	4
CC(C)Cn1c(-c2cccs2)nc2ccccc21	4	0.18	22	i	3
Cc1cc(C)nc(SCc2ccc(C(=O)N/N=C/c3ccccn3)cc2)n1	1	3.3	91*	i	6
N#CC1=C(N)Oc2cc(O)ccc2C1c1cccnc1 (centres undefined)	-4	-0.012	-2	i	2
Cc1cc(N/N=C/c2ccncc2)nc2ccccc12	-2	0.73	73*	i	7
Cc1ccccc1NC(=S)NCc1ccc(Cl)cc1	0	0.35	9	i	2
CCn1c2c(c(=N)c3c1CCC3)CCCC2	0	-0.72	.	i	.
Cc1cc(C)c2ccc(N)nc2c1O	1	-1.9	99*	i	5
CC(=O)c1cccc(NC(=O)N2CCCC2C(=O)Nc2c(C)cccc2C)c1 (centres undefined)	0	0.96	7	i	4
O=C(O)c1ccccc1C(=O)N1CC=C(c2ccccc2)CC1	0	-0.086	90*	i	2
Cc1cc(NC(=O)COc2c(C)cccc2C)no1	2	0.049	5	i	1
O=C(NCC(c1cccs1)N1CCOCC1)c1cc([N+](=O)[O-])ccc1Cl (centres undefined)	-2	-0.34	-7	i	3
Cc1cc(N/N=C/c2cccc(Cl)c2)nc(-n2nc(C)cc2C)n1	1	0.35	.	i	.
Cn1c(=O)c2c(nc(SCC(=O)N3c4ccccc4CCc4ccccc43)n2C)n(C)c1=O	-2	-0.9	52*	i	3
O=C(OCc1nc2ccccc2[n+]([O-])c1C(=O)c1ccccc1)c1cccs1	-2	2.3	86*	i	3
CCN(C(=O)COC(=O)c1cccnc1Nc1cccc(C(F)(F)F)c1)C1CCS(=O)(=O)C1 (centres undefined)	.	-0.86	59*	i	3
CC(C(=O)O)c1ccc(-c2ccccc2)c(F)c1 (centres undefined)	-3	-0.44	-6	i	3
CCCCC(=O)Nc1ccc(NC(=S)NC(=O)c2ccco2)cc1OC	-1	-0.31	.	i	.
COc1ccccc1OCC(=O)Nc1ccc(Cl)cc1	0	0.8	4	i	2
CCCCNCCOCCOc1ccc(C)cc1Br	-3	-0.75	98*	i	3
CC1CCN(C(=O)CSCC(=O)Nc2nc(-c3cccs3)cs2)CC1	-5	-1.6	-6	i	6
Cc1ccc(S(=O)(=O)N2CCN(CC(=O)N/N=C\c3ccc(Cl)c([N+](=O)[O-])c3)CC2)cc1	0	-0.37	15	i	4
CC(C)(C)n1nnnc1C(c1cccs1)N1CCN(C(=O)c2ccco2)CC1 (centres undefined)	0	-0.18	12	i	4
CCOc1cc(S(=O)(=O)N(Cc2ccccc2)Cc2ccccc2)c(OCC)cc1-n1cnnn1	-3	-0.18	92*	.	3
Cc1ccc(S(=O)(=O)C2(S(=O)(=O)c3ccc(C)cc3)CC2)cc1	1	-0.46	.	i	.
SMILES	b-catenin transl	Dynein cargo inh	L major viab	HSV replic up	MT stabilize HCS
CCc1ccc(NC(=S)NC2CC3CCC(C2)N3Cc2ccco2)cc1 (centres undefined)	-1	0.011	94*	i	2
CCOc1ccc(C(=O)NC(=S)Nc2ccccc2N2CCCCC2)cc1[N+](=O)[O-]	2	0.87	95*	i	2
COc1ccc(C(c2nnnn2C2CCCC2)N2CCC(C)CC2)c(OC)c1 (centres undefined)	0	1.9	99*	i	4
COC(=O)c1ccc(OC(=O)CS(=O)c2ccccc2[N+](=O)[O-])cc1 (centres undefined)	-3	0.25	-1	i	3
COc1ccc(/C=N/Nc2nc3ccccc3s2)cc1O	0	-1.1	9	i	2
CCOc1ccc(/C=C2\SC(=O)N(CCNC(=O)C3COc4ccccc4O3)C2=O)cc1OC (centres undefined)	1	-1.7	71*	i	2
Cc1ccccc1NS(=O)(=O)c1cc(C(=O)N2CCc3ccccc3C2)ccc1C	2	-1.3	88*	.	3
CCN1CCCC(CO)(Cc2ccccc2)C1 (centres undefined)	0	-0.46	1	i	1
Cc1ccc(Nc2nc(NCc3ccco3)c3ccccc3n2)cc1	0	1	101*	i	3
Cc1ccc(NC(=O)C(NC2CCCc3ccccc32)c2ccccc2)cc1Cl (centres undefined)	1	-0.1	58*	i	2
CCOc1c(Cl)cc(CNCC(C)C)cc1Cl	.	0.58	68*	i	5
Cc1cccc2nc(CSc3nnc(N)s3)cn12	0	-0.43	2	i	1
Cc1cc(/C=C2\SC(=S)NC2=O)c(C)n1-c1ccccc1	-4	0.5	.	i	.
CN(C1CCCC1)C1CCN(C(=O)CNC(=O)/C=C/c2ccc(F)cc2)CC1	0	1.2	4	i	4
CCCCCCN(C(=O)CCCCCN1C(=O)NC(c2ccc(-c3ccccc3)cc2)C(C(=O)OCc2ccccc2)=C1C)C(C(=O)NCCCC)C1CCCCC1 (centres undefined)	3	0.26	.	i	.
OC(COc1ccccc1)CN1CCN(Cc2ccc3c(c2)OCO3)CC1 (centres undefined)	1	-0.26	85*	i	3
Cc1cc(C(=O)CSc2ncn[nH]2)c(C)n1-c1cccc(S(=O)(=O)N2CCOCC2)c1	0	-0.63	59*	i	2
Cc1ccc(N2CCN(c3ccc(C)cc3)C2c2cccnc2)cc1	3	-0.064	86*	i	1
CC(=O)/C=C/c1ccc(C)o1	.	-0.68	0	i	3
NC(=O)C1CCN(C2CC(=O)N(Cc3ccc(N4CCCC4=O)cc3)C2=O)CC1 (centres undefined)	-3	0.35	-4	i	2
O=C(c1ccco1)N1CCN(C(=O)c2ccc(COc3ccc4c(c3)CCC4)o2)CC1	-1	-0.55	83*	i	3
CCc1ccc2c(c1)/C(=C/C(=O)c1cccs1)C(=O)N2	-3	-1.1	101*	i	8
C=CCn1c(COc2ccc(Cl)cc2)nnc1SCc1ccc(C#N)cc1	-1	0.12	58*	i	5
CC1(C)CC(N2CCCC2)=CC(=[N+]2CCCCCC2)C1	-2	-0.45	100*	i	2
O=C(Nc1ccc(Cl)cn1)c1cccc(F)c1	100*	0.021	1	i	39*
CCn1c(=NC(=O)c2ccc(S(=O)(=O)N3CCOCC3)cc2)sc2cccc(OC)c21	.	-0.95	100*	i	7
COc1ccc(C)cc1NC(=O)C1CCCN(S(=O)(=O)c2cnc[nH]2)C1 (centres undefined)	.	-0.37	-4	i	3
O=c1cc(CN2CCN(C/C=C/c3ccccc3)CC2)c2cc(O)c(-c3ccccc3)cc2o1	-1	-0.78	80*	i	5

Compound activity from PubChem.
